The values that follow come from ChEMBL document CHEMBL1145492, “Comparison of the phosphorylation of 4'-ethynyl 2',3'-dihydro-3'-deoxythymidine with that of other anti-human immunodeficiency virus thymidine analogs” (Antimicrob Agents Chemother, 2007).

Assay [1] deals with T1, Thymidylate kinase (Homo sapiens) (UniProt P23919).
T1 sequence (whole entry): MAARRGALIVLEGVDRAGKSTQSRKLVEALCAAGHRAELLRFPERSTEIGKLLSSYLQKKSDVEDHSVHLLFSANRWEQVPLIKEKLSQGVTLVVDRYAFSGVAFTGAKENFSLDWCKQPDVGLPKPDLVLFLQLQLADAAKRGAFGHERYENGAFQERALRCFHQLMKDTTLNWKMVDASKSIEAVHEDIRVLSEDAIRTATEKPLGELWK
Kind of assay: Ratio of Kcat to Km of human recombinant TMPK relative to D4TMP.

The target in assay [2] is T1, Thymidylate kinase (Homo sapiens). Kind of assay: Ratio of Kcat to Km of human recombinant TMPK relative to […]. A digest of the protocol: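 Substrate ranges were TMP 6.25–100 μM and analog MPs 6.25–250 μM. Reactions were stopped at various times with TCA and neutralized with trioctylamine/trichlorotrifluoroethane. Km and kcat came from Lineweaver-Burk plots. Relative efficiency is kcat/Km with D4TMP as 100%. Mean ± SD of three experiments.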

The species entered for assay [3] is Homo sapiens. Kind of assay: Activity of human recombinant 3-phosphoglycerate kinase. The procedure, abridged: (§1)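 Recombinant human nm23-H1 and nm23-H2 (cloned from KB) and PGK (cloned from HepG2). Donor was 2 mM ATP for nm23; for PGK, 1,3-bisphosphoglycerate generated by GAPDH. Specific activity (nmol/min/mg) was normalized per unit (1 μmol ADP→ATP/min) and compared with D4TDP. Mean ± SD, n=3.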

Assay [4] concerns CCRF-CEM. Kind of assay: Activity of nucleoside diphosphate kinase from crude human CEM cell extract assessed as conversion of 1 umol of ADP to ATP per min. In kind it is cell-free. The procedure, abridged:
(§2)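 CEM cell lysate (NP-40 lysis buffer, desalted on G-50) as enzyme source. Donors: 2 mM ATP for NDPK; 2 mM creatine phosphate for CK; 2 mM phosphoenolpyruvate for PK; for PGK, 1,3-bisphosphoglycerate made in situ by GAPDH. Activity in nmol/min/mg, normalized per unit (1 μmol ADP→ATP/min), then relative to D4TDP.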

In assay [5] the test system is CCRF-CEM. Kind of assay: Activity of 3-phosphoglycerate kinase from crude human CEM cell extract. In kind it is cell-free. The procedure, abridged: as §2
For assay [6], the target named is Nucleoside diphosphate kinase B (Homo sapiens) (UniProt P22392). Kind of assay: Activity of human recombinant nm23H2. The procedure, abridged: as §1
Assay [7] addresses Nucleoside diphosphate kinase A (Homo sapiens) (UniProt P15531). Kind of assay: Activity of human recombinant nm23H1 assessed as conversion of 1 umol of ADP to ATP per min. The procedure, abridged:
as §1

Assay [8] relates to CCRF-CEM. Kind of assay: Activity of pyruvate kinase from crude human CEM cell extract. In kind it is cell-free. The procedure, abridged: as §2
Assay [9] has as its system CCRF-CEM. Kind of assay: Activity of nucleoside diphosphate kinase from crude human CEM cell extract. It is filed as cell-free. A digest of the protocol: as §2
For assay [10], the species on record is Homo sapiens. Kind of assay: Activity of human recombinant 3-phosphoglycerate kinase assessed as conversion of 1 umol of ADP to ATP per min. A digest of the protocol: as §1
In assay [11] the target is Nucleoside diphosphate kinase B (Homo sapiens) (UniProt P22392). Kind of assay: Activity of human recombinant nm23H2 assessed as conversion of 1 umol of ADP to ATP per min. A digest of the protocol:
as §1

Assay [12] concerns CCRF-CEM. Kind of assay: Activity of 3-phosphoglycerate kinase from crude human CEM cell extract assessed as conversion of 1 umol of ADP to ATP per min. It is filed as cell-free. A digest of the protocol: as §2
Assay [13] deals with CCRF-CEM. Kind of assay: Activity of pyruvate kinase from crude human CEM cell extract assessed as conversion of 1 umol of ADP to ATP per min. In kind it is cell-free. A digest of the protocol:
as §2

Assay [14] concerns the target Nucleoside diphosphate kinase A (Homo sapiens) (UniProt P15531). Kind of assay: Activity of human recombinant nm23H1. The procedure, abridged: as §1
Assay [15] addresses T1, Thymidylate kinase (Homo sapiens). Kind of assay: Activity of TMPK in human CEM cells assessed as level of triphosphate metabolites per 10^6 cells at 2 uM after 12 hrs. In kind it is cell-based. The settings on record: CCRF-CEM. The procedure, abridged:
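CEM cells at 10^6/ml in RPMI/10% FBS were exposed to 2 μM radiolabeled nucleoside (75 mCi/mmol) for 12 h. Cells were washed in cold PBS with 20 μM dipyridamole and extracted with 15% TCA on ice for 15 min. Extracts were neutralized with trioctylamine/trichlorotrifluoroethane (45:55). MP, DP and TP were resolved by HPLC, and radioactivity was converted to pmol/10^6 cells. Two independent experiments.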

In assay [16] the test system is CCRF-CEM. Kind of assay: Activity of nucleoside diphosphate kinase from crude human CEM cell extract assessed as phosphorylation efficiency relative to D4TDP. In kind it is cell-free. The procedure, abridged: as §2
Assay [17] addresses Nucleoside diphosphate kinase B (Homo sapiens) (UniProt P22392). Kind of assay: Activity of human recombinant nm23H2 assessed as phosphorylation efficiency relative to 4-ethynyl D4TDP. The following applies: in the assay text read “relative to D4TDP” for “relative to 4-ethynyl D4TDP”. A digest of the protocol: as §1
The target of assay [18] is Nucleoside diphosphate kinase A (Homo sapiens) (UniProt P15531). Kind of assay: Activity of human recombinant nm23H1 assessed as phosphorylation efficiency relative to 4-ethynyl D4TDP. The settings on record: in the assay text read “relative to D4TDP” for “relative to 4-ethynyl D4TDP”. The procedure, abridged:
as §1

The subject of assay [19] is CCRF-CEM. Kind of assay: Activity of 3-phosphoglycerate kinase from crude human CEM cell extract assessed as phosphorylation efficiency relative to D4TDP.
The species entered for assay [20] is Homo sapiens. Kind of assay: Activity of human recombinant 3-phosphoglycerate kinase assessed as phosphorylation efficiency relative to 4-ethynyl D4TDP. The following applies: in the assay text read “relative to D4TDP” for “relative to 4-ethynyl D4TDP”. A digest of the protocol:
as §1

In assay [21] the test system is CCRF-CEM. Kind of assay: Activity of 3-phosphoglycerate kinase from crude human CEM cell extract assessed as phosphorylation efficiency relative to 4-ethynyl D4TDP. The settings on record: in the assay text read “relative to D4TDP” for “relative to 4-ethynyl D4TDP”. A digest of the protocol:
as §2

The test system of assay [22] is CCRF-CEM. Kind of assay: Activity of creatine kinase from crude human CEM cell extract. It is filed as cell-free. A digest of the protocol:
as §2

Chain of Nucleoside diphosphate kinase A (Homo sapiens) (P15531 whole entry): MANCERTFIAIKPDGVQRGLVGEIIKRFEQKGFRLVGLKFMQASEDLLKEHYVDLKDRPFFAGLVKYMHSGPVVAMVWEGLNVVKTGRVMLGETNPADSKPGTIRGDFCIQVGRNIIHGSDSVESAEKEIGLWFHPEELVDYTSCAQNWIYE
Chain of Nucleoside diphosphate kinase B (Homo sapiens) (P22392 whole entry): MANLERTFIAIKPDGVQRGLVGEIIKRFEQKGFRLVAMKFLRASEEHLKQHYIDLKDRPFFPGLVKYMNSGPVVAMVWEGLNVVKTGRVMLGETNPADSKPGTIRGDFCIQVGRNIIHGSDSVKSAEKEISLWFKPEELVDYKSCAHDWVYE

As to `Cc1cn([C@H]2C[C@H](O)[C@@H](COP(=O)(O)O)O2)c(=O)[nH]c1=O`, the Activity in assay [1] turned out to be 5600%.
For the compound `C#C[C@@]1(COP(=O)(O)O)C=C[C@H](n2cc(C)c(=O)[nH]c2=O)O1`, in [2], the Activity stood at 8.8%.
For `Cc1cn([C@H]2C=C[C@@H](COP(=O)(O)OP(=O)(O)O)O2)c(=O)[nH]c1=O`, the Activity in [3] is 10 nmol/min/mg; in assay [4], 0.42 nmol; in assay [5], 4.2 nmol/min/mg; in [6] it was 1700 nmol/min/mg; in assay [7] it was 1.2 nmol; in assay [8], 0.35 nmol/min/mg. Besides, the Activity in [9] was determined as 1.1 nmol/min/mg; in assay [10] it was 0.0037 nmol; in [11], 1.2 nmol; in assay [12] it was 0.4 nmol; in assay [13] it was 99 nmol; in assay [14] it was 1500 nmol/min/mg.
Take `Cc1cn([C@H]2C[C@H](N=[N+]=[N-])[C@@H](CO)O2)c(=O)[nH]c1=O`: the Activity in assay [15] was 0.27 pmol.
As to `Cc1cn([C@H]2C[C@H](O)[C@@H](COP(=O)(O)OP(=O)(O)O)O2)c(=O)[nH]c1=O`, the Activity in assay [3] stood at 137 nmol/min/mg; in assay [4], 1100 nmol; in assay [16], 260000%; in assay [5] it was 21 nmol/min/mg; in [6], 1.4e+06 nmol/min/mg; in assay [17], 83000%. Also, the Activity in assay [18] came to 89000%; in [7], 1000 nmol; in assay [9], 2700 nmol/min/mg; in assay [10] it was 0.049 nmol; in assay [11] it was 1000 nmol; in [12], 2 nmol. Moreover, the Activity was 490% in [19], 1300% in assay [20] and 1.3e+06 nmol/min/mg in [14].
As for `Cc1cn([C@@H]2C[C@H](N=[N+]=[N-])[C@@H](COP(=O)(O)OP(=O)(O)O)O2)c(=O)[nH]c1=O`, the Activity in [3] is 14 nmol/min/mg; in [4], 0.007 nmol; in [16], 1.7%; in assay [5] it was 0.26 nmol/min/mg; in assay [21] it was 6.2%; in [6], 131 nmol/min/mg. For the same compound, the Activity in [17] is 7.6%; in assay [18] it was 7.2%; in [7], 0.08 nmol; in assay [9], 0.018 nmol/min/mg; in assay [10], 0.005 nmol; in assay [11] it was 0.1 nmol. In addition, the values for the Activity in assay [12], in [20] and in assay [14] were 0.025 nmol, 135% and 107 nmol/min/mg, respectively.
Regarding `Cc1cn([C@H]2C[C@H](N=[N+]=[N-])[C@@H](COP(=O)(O)O)O2)c(=O)[nH]c1=O`, the Activity in assay [1] was 59%.
As for `Nc1ncnc2c1ncn2[C@@H]1O[C@H](COP(=O)(O)OP(=O)(O)O)[C@@H](O)[C@H]1O`, the Activity in assay [5] was found to be 10600 nmol/min/mg; in assay [22], 2.5 nmol/min/mg; in [8] it was 3.6 nmol/min/mg; in assay [9], 2500 nmol/min/mg.
